# Assays:
# DHFR = biological target: T1, DHFR (Homo sapiens, UniProt P00374); test: DHFR inhibition assay; assay type: biochemical; conditions: from IC50 values
# T1 sequence (P00374 1-187): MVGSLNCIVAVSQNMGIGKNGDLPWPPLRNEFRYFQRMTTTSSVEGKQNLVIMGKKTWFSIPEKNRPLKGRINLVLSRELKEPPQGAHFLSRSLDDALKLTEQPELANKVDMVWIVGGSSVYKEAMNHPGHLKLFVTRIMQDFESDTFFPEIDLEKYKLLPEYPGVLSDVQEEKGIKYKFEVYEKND
# [1] = system: MCF-7 breast cancer cell line; test: Anticancer screening, MTT assay; assay type: cell-based, human
# In short: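 MCF-7 cells were seeded at 10,000 cells/well and grown 24 h in DMEM with 10% FBS and 1% antibiotic at 37 °C, 5% CO2. They were then exposed for 24 h to a range of test compound concentrations prepared in incomplete medium. MTT was added at 250 µg/ml final for 2 h, the supernatant was removed, and formazan was dissolved in DMSO. Absorbance was read at 540 nm, in triplicate.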
# [2] = system: C. albicans (ATCC SC5314); test: Antifungal activity, broth microdilution MIC; assay type: cell-based
Compound,DHFR inhibitory potency relative to methotrexate (DHFR),"Anticancer activity against MCF-7, in words [1]","Inhibitory activity against fungal strain C. albicans, in words [2]"
"CC(C)NCC(COc1cccc2ccccc12)OC(=O)C=Cc1ccc(O)c(O)c1 (stereo not drawn) [CE11, 1-(isopropylamino)−3-(naphthalen-1-yloxy)propan-2-yl 3-(3,4-dihydroxyphenyl)acrylate]",approximately four times more effective than methotrexate,,
"CC1CCC(C(C)C)C(OC(=O)C=Cc2ccc(O)c(O)c2)C1 (stereo not drawn) [CE3, 2-isopropyl-5-methylcyclohexyl 3-(3,4-dihydroxyphenyl)acrylate]",,moderate anticancer activity,moderate action
"Nc1ccccc1OC(=O)C=Cc1ccc(O)c(O)c1 [CE17, 2-aminophenyl 3-(3,4-dihydroxyphenyl)acrylate]",,moderate anticancer activity,moderate action
"O=C(C=Cc1ccc(O)c(O)c1)OCCc1ccccc1 [CE12, Phenethyl 3-(3,4-dihydroxyphenyl)acrylate]",,,moderate action

# From PMC11658390 (BMC Chemistry, 2024)
